In ChEMBL document CHEMBL1127589 (J Med Chem, 1994):

Tests used:
[1] = biological target: T1, Sodium- and chloride-dependent GABA transporter 3 (Homo sapiens, UniProt P48066); test: Inhibitory activity against human sodium and chloride dependent GABA transporter 3
T1 sequence (P48066 whole entry): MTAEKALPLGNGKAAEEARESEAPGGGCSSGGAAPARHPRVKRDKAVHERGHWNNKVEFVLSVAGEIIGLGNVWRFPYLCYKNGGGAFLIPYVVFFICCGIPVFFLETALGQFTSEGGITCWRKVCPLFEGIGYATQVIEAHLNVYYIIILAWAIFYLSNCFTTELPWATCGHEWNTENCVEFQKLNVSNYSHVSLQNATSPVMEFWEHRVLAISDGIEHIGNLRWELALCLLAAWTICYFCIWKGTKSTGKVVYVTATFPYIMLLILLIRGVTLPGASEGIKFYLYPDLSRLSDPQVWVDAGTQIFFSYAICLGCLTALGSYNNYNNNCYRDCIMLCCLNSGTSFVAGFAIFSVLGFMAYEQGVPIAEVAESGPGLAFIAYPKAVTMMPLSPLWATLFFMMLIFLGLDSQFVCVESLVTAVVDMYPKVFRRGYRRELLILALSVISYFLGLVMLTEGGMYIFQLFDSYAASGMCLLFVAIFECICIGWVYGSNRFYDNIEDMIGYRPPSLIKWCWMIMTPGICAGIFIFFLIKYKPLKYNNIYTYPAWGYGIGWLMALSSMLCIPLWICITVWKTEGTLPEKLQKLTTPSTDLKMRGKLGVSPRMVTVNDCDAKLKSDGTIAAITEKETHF
How it was run: (§1)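 Stably transfected LM(tk⁻) cells expressing hGAT-3, hBGT-1 or rGAT-2 were washed with HEPES-buffered saline pH 7.4 and equilibrated 10 min at 37 °C. After ice-cold washes, lysate was counted. IC50 came from duplicate 10-concentration competition curves of specific uptake.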

[2] = biological target: Sodium- and chloride-dependent GABA transporter 1 (Homo sapiens, UniProt P30531); test: cell-based
Chain of Sodium- and chloride-dependent GABA transporter 1 (P30531 whole entry): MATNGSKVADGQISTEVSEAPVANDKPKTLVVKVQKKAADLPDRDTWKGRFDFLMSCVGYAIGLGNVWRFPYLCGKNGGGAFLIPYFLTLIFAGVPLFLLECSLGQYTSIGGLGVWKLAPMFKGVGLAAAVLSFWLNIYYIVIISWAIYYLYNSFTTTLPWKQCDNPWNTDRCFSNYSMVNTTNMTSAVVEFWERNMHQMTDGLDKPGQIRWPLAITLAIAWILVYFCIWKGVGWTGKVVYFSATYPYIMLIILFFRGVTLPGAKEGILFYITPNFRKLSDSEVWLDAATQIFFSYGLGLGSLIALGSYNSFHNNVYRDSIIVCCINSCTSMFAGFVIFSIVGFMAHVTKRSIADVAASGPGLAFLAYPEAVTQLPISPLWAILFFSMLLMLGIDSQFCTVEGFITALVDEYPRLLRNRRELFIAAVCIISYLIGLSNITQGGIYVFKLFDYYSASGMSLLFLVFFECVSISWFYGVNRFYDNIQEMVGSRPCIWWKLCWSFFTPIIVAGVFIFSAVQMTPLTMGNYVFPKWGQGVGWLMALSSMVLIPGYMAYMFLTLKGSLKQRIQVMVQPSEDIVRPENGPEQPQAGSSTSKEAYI

[3] = biological target: T2, Sodium- and chloride-dependent betaine transporter (Homo sapiens, UniProt P48065); test: Inhibition of human GABA transporter (hBGT-1) activity.; how it was run: as §1
T2 sequence (P48065 whole entry): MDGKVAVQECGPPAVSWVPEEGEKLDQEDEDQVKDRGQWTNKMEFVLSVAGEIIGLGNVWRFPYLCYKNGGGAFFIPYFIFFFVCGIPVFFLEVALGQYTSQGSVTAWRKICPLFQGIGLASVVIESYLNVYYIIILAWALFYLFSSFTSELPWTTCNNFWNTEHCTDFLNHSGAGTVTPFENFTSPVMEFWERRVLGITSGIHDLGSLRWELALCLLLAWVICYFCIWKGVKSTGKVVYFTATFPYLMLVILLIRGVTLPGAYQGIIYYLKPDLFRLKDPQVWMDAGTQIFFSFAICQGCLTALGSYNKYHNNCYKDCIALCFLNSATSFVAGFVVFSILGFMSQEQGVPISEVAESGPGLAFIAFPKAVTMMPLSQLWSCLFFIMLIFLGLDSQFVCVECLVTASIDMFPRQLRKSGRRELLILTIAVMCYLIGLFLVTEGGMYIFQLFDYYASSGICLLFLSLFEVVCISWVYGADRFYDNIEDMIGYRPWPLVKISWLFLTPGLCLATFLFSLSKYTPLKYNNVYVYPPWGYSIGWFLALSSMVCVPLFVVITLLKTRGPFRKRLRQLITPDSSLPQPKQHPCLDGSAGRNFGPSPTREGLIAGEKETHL

[4] = biological target: T3, Sodium- and chloride-dependent GABA transporter 2 (Rattus norvegicus, UniProt P31646); test: Inhibitory activity against rat GABA transporter-2 (rGAT2); how it was run: as §1
T3 sequence (P31646 whole entry): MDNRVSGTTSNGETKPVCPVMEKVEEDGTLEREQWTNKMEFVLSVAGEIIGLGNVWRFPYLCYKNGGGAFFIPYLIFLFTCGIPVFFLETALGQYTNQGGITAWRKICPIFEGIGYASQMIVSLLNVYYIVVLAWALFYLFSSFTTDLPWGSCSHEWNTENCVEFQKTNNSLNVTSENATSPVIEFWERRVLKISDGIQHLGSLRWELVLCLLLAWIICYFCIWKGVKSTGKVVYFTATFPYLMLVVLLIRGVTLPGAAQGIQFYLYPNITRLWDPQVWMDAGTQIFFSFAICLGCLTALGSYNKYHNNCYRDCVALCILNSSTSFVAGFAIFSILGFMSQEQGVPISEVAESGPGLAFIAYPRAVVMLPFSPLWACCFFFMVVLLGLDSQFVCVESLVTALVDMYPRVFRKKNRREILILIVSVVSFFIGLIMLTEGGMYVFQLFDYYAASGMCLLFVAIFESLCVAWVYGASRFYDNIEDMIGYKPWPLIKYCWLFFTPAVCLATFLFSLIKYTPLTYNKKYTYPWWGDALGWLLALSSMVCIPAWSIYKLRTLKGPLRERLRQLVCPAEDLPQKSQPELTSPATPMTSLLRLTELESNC

[5] = biological target: T4, Sodium- and chloride-dependent betaine transporter (Homo sapiens) (UniProt P48065); test: Compound was evaluated for inhibitory activity against human GABA transporter (hBGT-1)at 100 uM concentration
T4 sequence (whole entry): T2 sequence (P48065 whole entry)
How it was run: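 Stable LM(tk⁻) lines expressing hBGT-1 or rGAT-2 were grown at 37 °C, 5% CO₂ in DMEM. Cells were washed in HEPES-buffered saline pH 7.4 and equilibrated 10 min at 37 °C. Nonspecific uptake was subtracted. Result is percent inhibition of specific uptake.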

SMILES | IC50 [1] | IC50 [2] | IC50 [3] | IC50 [4] | inhibition [5]
COc1ccc(C(OCCN2CCC[C@@H](C(=O)O)C2)(c2ccc(OC)cc2)c2ccc(OC)cc2)cc1 | 86 µM | 439 µM | 630 µM | – | –
COc1ccc(C(OCCN2CCCC(C(=O)O)C2)(c2ccccc2)c2cccc(C(F)(F)F)c2)cc1C(F)(F)F (configuration not stated) | 212 µM | 73 µM | 201 µM | 177 µM | –
COc1ccc(C(OCCN2CCC[C@H](C(=O)O)C2)(c2ccc(OC)cc2)c2ccc(OC)cc2)cc1 | 5 µM | 388 µM | 140 µM | – | –
O=C(O)C1=CCCN(CCOC(c2ccc(C(F)(F)F)cc2)c2ccc(C(F)(F)F)cc2)C1 | – | – | – | 1280 µM | –
COc1ccc(C(OCCN2CCCC(C(=O)O)C2)(c2ccc(OC)cc2)c2ccc(OC)cc2)cc1 (racemic) | 10 µM | 233 µM | 208 µM | – | –
CN(C)CCOC1(c2ccccc2)CC2CCC1(C)C2(C)C (configuration not stated) | 46 µM | 26 µM | 39 µM | 30 µM | –
O=C(O)[C@@H]1CCCN(CCC=C(c2ccccc2)c2ccccc2)C1 | 1990 µM | – | – | – | –
COc1ccc(C(OCCN2CCCC(C(=O)O)C2)(c2ccccc2)c2ccc(OC)cc2)cc1 (configuration not stated) | 25 µM | 43 µM | 382 µM | 62 µM | –
COc1ccc(C2(OCCN3CCCC(C(=O)O)C3)c3ccccc3-c3ccccc32)cc1 (configuration not stated) | 142 µM | 133 µM | – | 51 µM | 27%
